Experimental data collected from several papers.
Protocols differ between the studies behind these lines.
RET V804M: Proto-oncogene tyrosine-protein kinase receptor Ret (RET, Homo sapiens, UniProt P07949, V804M)
RET: Proto-oncogene tyrosine-protein kinase receptor Ret (RET, Homo sapiens, UniProt P07949)
RET V804L: Proto-oncogene tyrosine-protein kinase receptor Ret (RET, Homo sapiens, UniProt P07949, V804L)

Compound	target	assay	conditions	endpoint	value
Cc1ccc(NC(=O)c2ccc(C)c(C(F)(F)F)c2)cc1C#Cc1nn(C2CCC(O)CC2)c2ncnc(N)c12 (stereo not drawn)	RET V804M	cell-free assay	10 µM	remaining signal	-2%
C=CC(=O)Nc1cc(Nc2nccc(Nc3cc(Cl)c(F)cc3C(C)(C)O)n2)c(OC)cc1N1CC[C@@H](N(C)C)C1	RET V804M	enzyme activity, inhibitor	1 µM	inhibition	-6%
COc1cc2ncnc(Nc3ccc(Oc4ccccc4)c(C)c3C)c2cc1OC	RET	enzyme activity, inhibitor	1 µM	inhibition	17%
CC(=O)Nc1c(C(C)=O)c(=O)n(C)c2nc(-c3ccc(Cl)cc3Cl)c(-c3ccc(Cl)cc3)cc12	RET V804L	cell-free assay, competition with immobilised ligand	1 µM	remaining binding	100%
C[C@@H]1CCN(C(=O)CC#N)C[C@@H]1N(C)c1ncnc2[nH]ccc12	RET	cell-free assay	0.5 µM	remaining signal	92.4%
CCOC(=O)N1CCN(c2nc(Nc3ccc(C)cc3)c3nn[nH]c3n2)CC1	RET	enzyme activity, inhibitor, radiometric	0.1 µM	remaining activity	128%
Nc1c(C(=O)NCc2ccc(C(=O)NCCCC3CCCCC3)cc2)cnn1-c1ccccc1	RET	cell-free assay, competition with immobilised ligand	0.1 µM	remaining binding	89%
Cc1cc(NC(=O)Nc2c(NC3CCCC3)c3ccccc3oc2=O)ccc1Br	RET	enzyme activity, inhibitor, radiometric	10 µM	remaining activity	67.7%
COc1ccc(CN2C3CC2CN(c2ccc(-c4cc(OCC(C)(C)O)cn5ncc(C#N)c45)cn2)C3)cn1	Proto-oncogene tyrosine-protein kinase receptor Ret (RET, Homo sapiens, UniProt P07949, L760A)	thermal stability, DSF	10 µM	ΔTm	8.7 °C
COc1cc(-c2cc(-c3ccc(N4CCNCC4)cc3)cnc2N)cc(OC)c1OC	RET V804L	enzyme activity, inhibitor	1 µM	inhibition	5%
CCOC(=O)c1cc2cc(-c3cc(C(=O)NCc4ccc(C(=O)O)cc4)nn3C)ccc2[nH]1	RET	cell-free assay, competition with immobilised ligand	0.1 µM	remaining binding	87%
COc1ccc(OC)c(NC(=O)Nc2cc(OC)c3nc(NC(=O)c4ccccc4)sc3c2)c1	RET	enzyme activity, inhibitor, radiometric	0.1 µM	remaining activity	114%
CO[C@]1(C(=O)N[C@@H](C)c2ccc(-n3cc(F)cn3)nc2)CC[C@H](c2nc(C)cc(Nc3cc(C)[nH]n3)n2)CC1	RET V804M	thermal stability, DSF	10 µM	ΔTm	8.7 °C
COc1ccc(COc2ccc(Cc3cnc(N)nc3N)cc2OC)cc1	RET	cell-free assay	0.5 µM	remaining signal	108%
CC/C(=N\NC(=O)NCc1cccc(O)c1)c1ccc(O)c(C)c1O	Proto-oncogene tyrosine-protein kinase receptor Ret (RET, Homo sapiens, UniProt P07949, S891A)	enzyme activity, inhibitor	0.1 µM	inhibition	6.2%
C[C@H](c1ccc(F)cc1)N(Cc1cccc(C(=O)O)c1)C(=O)c1cnc2ccccc2c1	RET V804M	cell-free assay, competition with immobilised ligand	1 µM	remaining binding	100%
Nc1ncnc2occ(-c3ccc(NC(=O)Nc4cc(C(F)(F)F)ccc4F)cc3)c12	Proto-oncogene tyrosine-protein kinase receptor Ret (RET, Homo sapiens, UniProt P07949, M918T)	cell-free assay	20 µM	remaining signal	0%
Cc1cc(NC(=O)Nc2ccc(F)cc2)cc2sc(NC(=O)c3ccccc3)nc12	RET	enzyme activity, inhibitor, radiometric	0.1 µM	remaining activity	146%
Cc1cc(-n2nc(Cc3cc(F)cc(C(F)(F)F)c3)nc2C)ccc1C(N)=O	RET V804M	cell-free assay, competition with immobilised ligand	1 µM	remaining binding	100%
Nc1nc(SCC(=O)Nc2ccc3c(c2)OCO3)[nH]c(=O)c1NC(=O)c1ccc(F)c(F)c1	RET	enzyme activity, inhibitor, radiometric	0.1 µM	remaining activity	109%
Cc1cc(NC(=O)c2cccc3cc(-c4cccc5[nH]nc(N)c45)ccc23)ccc1F	RET V804L	enzyme activity, inhibitor	0.1 µM	activity vs control	116%
CC(=O)c1cccc(NC(=O)Cc2csc(NC(=O)Nc3cccc(Cl)c3)n2)c1	RET	enzyme activity, inhibitor, radiometric	10 µM	remaining activity	92.6%
CCCCN(CCCC)C(=O)CN1C[C@H](c2cc(OC)c3c(c2)OCO3)[C@@H](C(=O)O)[C@@H]1CC(C)(C)CCC	RET V804M	cell-free assay, competition with immobilised ligand	1 µM	remaining binding	100%
COc1cc(NC(=O)Nc2ccc(Br)cc2)cc2sc(NC(=O)c3ccccc3)nc12	RET	enzyme activity, inhibitor, radiometric	10 µM	remaining activity	106%
CC(C)(O)c1cncc(-c2nc3ccc(F)cc3n2C2CC2)c1	RET V804M	cell-free assay, competition with immobilised ligand	1 µM	remaining binding	100%
COc1ccc(NC(=O)Nc2cc(C)c3nc(NC(=O)c4ccccc4)sc3c2)c(OC)c1	RET	enzyme activity, inhibitor, radiometric	0.1 µM	remaining activity	133%
Cc1ccc(C(=O)Nc2ccc(CN3CCN(C)CC3)c(C(F)(F)F)c2)cc1C#Cc1cnc2cccnn12	RET V804L	enzyme activity	23.5 nM	remaining activity	17%
COc1cc2c(N3CCN(C(=O)Nc4ccc(OC(C)C)cc4)CC3)ncnc2cc1OCCCN1CCCCC1	RET	cell-free assay	0.5 µM	remaining signal	91.5%
CNC(=O)Nc1ccc2c(c1)CC[C@@]21OC(=O)N(CC(=O)N(Cc2ccc(F)cc2)[C@@H](C)C(F)(F)F)C1=O	RET	cell-free assay, competition with immobilised ligand	1 µM	remaining binding	90%
CCCOc1ccc(OC)c(F)c1C(=O)c1ccc(C(=O)N[C@@H]2CNC[C@H]2NC(=O)c2ccc3[nH]ncc3c2)cc1	RET V804L	enzyme activity, inhibitor	10 µM	remaining activity	8%
